Published values of several laboratories.
Compare with care: the assays were run in different laboratories.
SLC22A11: Solute carrier family 22 member 11 (SLC22A11, Homo sapiens, UniProt Q9NSA0)
MINK1: Misshapen-like kinase 1 (MINK1, Homo sapiens, UniProt Q8N4C8)
RIOK1: Serine/threonine-protein kinase RIO1 (RIOK1, Homo sapiens, UniProt Q9BRS2)

| target | assay | setting | measurement | value | SMILES |
| --- | --- | --- | --- | --- | --- |
| SLC22A11 | transporter uptake, inhibitor | 25 µM | inhibition | 50 to 90% | CCCCC1=NC2(CCCC2)C(=O)N1Cc1ccc(-c2ccccc2-c2nnn[nH]2)cc1 |
| MINK1 | binding, competition with immobilised ligand | 0.5 µM | remaining binding | 99% | CCCCC(=O)Nc1ccc(-c2ccc3ncn(CCC)c(=O)c3c2)cn1 |
| SLC22A11 | transporter uptake, inhibitor | 25 µM | inhibition | 76.1% | C[C@@H]1CC(=O)NN=C1c1ccc(NN=C(C#N)C#N)cc1 |
| Alpha-2A adrenergic receptor (ADRA2A, Homo sapiens, UniProt P08913) | cell-free assay | 10 µM | inhibition | 26% | Cc1cc(F)cc2c(CCC(=O)N[C@@H]3C(=O)NC[C@H]3O)c(-c3ccc(F)cc3)[nH]c12 |
| RIOK1 | binding, competition with immobilised ligand | 1 µM | remaining binding | 79% | Cc1cc(S(=O)(=O)N[C@H]2CC[C@H](CN3CCN(c4ccc(C5CCC(=O)NC5=O)cc4F)CC3)CC2)ccc1Nc1ncc(C(F)(F)F)c(N2CCC[C@](C)(O)C2)n1 (stereo partly drawn) |
| MINK1 | enzyme activity, inhibitor | 0.2 µM | inhibition | 55.9% | C#Cc1cc(-c2cc(Nc3nc(N[C@@H](C)c4ccc(F)cn4)ncc3Cl)n[nH]2)ccc1C=O |
| Receptor-interacting serine/threonine-protein kinase 4 (RIPK4, Homo sapiens, UniProt P57078) | enzyme activity, inhibitor | 0.1 µM | inhibition | 0.327% | Cc1cc(O)c(-c2ccc([C@@H](C)CN(C)C)cc2)c2c1[nH]c(=O)c1sccc12 |
| SLC22A11 | transporter uptake, inhibitor | 25 µM | inhibition | 76.5% | CC(=O)Oc1ccccc1C(=O)Nc1ncc([N+](=O)[O-])s1 |
| Diamine oxidase [copper-containing] (AOC1, Homo sapiens, UniProt P19801) | enzyme activity, inhibitor | 200 pM | inhibition | 3.14% | NC/C(=C\F)COc1cccc(Cn2c(=S)[nH]c(=O)c3[nH]cnc32)c1 |
| STE20-like serine/threonine-protein kinase (SLK, Homo sapiens, UniProt Q9H2G2) | binding, competition with immobilised ligand | 1 µM | remaining binding | 34% | C[C@]1(O)CCCN(c2nc(Nc3ccc(S(=O)(=O)N[C@H]4CC[C@H](CN5CCN(c6ccc(C7CCC(=O)NC7=O)cc6F)CC5)CC4)cc3F)ncc2C(F)(F)F)C1 (stereo partly drawn) |
| SLC22A11 | transporter uptake, inhibitor | 25 µM | inhibition | 90.2% | CCCc1nc2c(C)cc(-c3nc4ccccc4n3C)cc2n1Cc1ccc(-c2ccccc2C(=O)O)cc1 |
| Transient receptor potential cation channel subfamily M member 7 (TRPM7, Homo sapiens, UniProt Q96QT4) | binding | 1 µM | remaining binding | 106% | COc1ccc2oc(-c3ccc4nc(N)oc4c3)c/c(=N\c3ccccc3NC(=O)CCN)c2c1 |
| RIOK1 | binding, competition with immobilised ligand | 1 µM | remaining binding | 99% | CNS(=O)(=O)c1ccc(Nc2ncc(C(F)(F)F)c(N3CCC[C@](C)(O)C3)n2)c(C)c1 |
| Tyrosine-protein kinase ABL1 (ABL1, Homo sapiens, UniProt P00519, T315I) | binding | 0.1 µM | remaining binding | 13% | C1=C/COCc2cc(ccc2OCCN2CCCC2)Nc2nccc(n2)-c2cccc(c2)COC/1 |
| SLC22A11 | transporter uptake, inhibitor | 25 µM | inhibition | 87.8% | CC(C)=CCCC1(C)C=Cc2c(O)c3c(c(CC=C(C)C)c2O1)OC12C(=CCCC1C(C)(C)O[C@@]2(C/C=C(\C)C(=O)O)C(=O)O)C3=O (stereo partly drawn) |
| 5-hydroxytryptamine receptor 3A (HTR3A, Homo sapiens, UniProt P46098) | ligand displacement, radioligand | 10 µM | inhibition | 0% | CCN1/C(=C/C(C)=O)Sc2ccc(F)cc21 |
| SLC22A11 | transporter uptake, inhibitor | 25 µM | inhibition | 82.7% | CCCCC1C(=O)N(c2ccccc2)N(c2ccccc2)C1=O |
| CD209 antigen (CD209, Homo sapiens, UniProt Q9NNX6) | cell-free assay | pH 7.4 | kinact | 0.00574 s⁻¹ | O=C(ON1C(=O)CCC1=O)c1cc(C(F)(F)F)cc(C(F)(F)F)c1 |
